Screens deposited in PubChem BioAssay by several laboratories.
Scp-1 inhibitor: inhibitors of human Scp-1 phosphatase | AID 493091 | inhibition, % at 20 µM | actives 0.88% (n = 340,000) | Recombinant Scp1, phosphopeptide, malachite green phosphate absorbance | Q9GZU7;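 active means inhibition above about 50% at 20 µM, limit read from the data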;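 further: plate controls were DMSO wells with enzyme for no effect and wells lacking enzyme for full effect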
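assay system = SCP-1 phosphatase catalytic domain, residues 76-261 | buffer or medium = 50 mM Tris acetate pH 5.5, 0.005% Tween-20, 10 mM MgCl2 | incubation = enzyme reaction 45 min at room temperature, colour 5 min, stabilisation 30 min | signal = Phosphate-binding colour reagent, absorbance read at 630 nm | measure = % inhibition at 20 µM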
DNMT1 inh: blocks human DNA methyltransferase DNMT1; P26358; DNMT1 molecular beacon, Hinp1I cleavage, fluorescence; inhibition (reported as % activation of signal), % at 10 µM; actives 0.83% (n = 360,000); in the data active means inhibition above about 50%
STEP block: blocks human striatal-enriched tyrosine phosphatase; P54829; recombinant STEP, OMFP fluorogenic substrate, fluorescence; inhibition, % at 20 µM; actives 0.25% (n = 360,000); AID 588621;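 active means inhibition at 20 µM, scaled per plate between control wells, above about 37%, limit read from the data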;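 further: 0% = DMSO with enzyme and substrate and 100% = substrate only without enzyme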
Target sequence (P54829 whole entry, looked up): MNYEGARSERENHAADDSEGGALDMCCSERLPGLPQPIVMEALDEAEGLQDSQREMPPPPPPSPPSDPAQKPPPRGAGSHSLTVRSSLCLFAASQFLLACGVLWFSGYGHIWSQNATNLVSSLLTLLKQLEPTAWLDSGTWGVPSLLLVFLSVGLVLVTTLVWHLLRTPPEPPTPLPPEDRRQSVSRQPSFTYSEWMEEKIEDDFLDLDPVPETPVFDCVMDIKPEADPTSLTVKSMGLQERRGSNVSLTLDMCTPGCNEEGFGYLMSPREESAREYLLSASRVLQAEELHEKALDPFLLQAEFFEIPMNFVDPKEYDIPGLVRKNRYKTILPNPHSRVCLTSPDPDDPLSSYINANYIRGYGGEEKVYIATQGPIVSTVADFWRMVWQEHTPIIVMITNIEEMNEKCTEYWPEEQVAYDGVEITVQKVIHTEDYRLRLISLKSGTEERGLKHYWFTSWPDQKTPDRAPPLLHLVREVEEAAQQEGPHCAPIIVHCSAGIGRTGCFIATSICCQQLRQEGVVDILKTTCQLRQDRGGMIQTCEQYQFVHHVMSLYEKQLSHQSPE
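material = STEP tyrosine phosphatase | reagent = fluorogenic phosphatase substrate OMFP at 25 µM final | doses = single compound dose of 20 µM, 1% DMSO final | schedule = 20 min reaction, room temperature, in the dark | measured by = fluorescence, 480/540 nm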
LMPTP inh: LMPTP (human) inhibition; AID 651560; actives 0.22% (n = 360,000); inhibition, % at 20 µM; recombinant LMPTP-A, OMFP fluorogenic substrate, fluorescence intensity; P24666;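 active means compounds that cut the enzyme signal by at least half of the control window in the single-dose screen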;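 further: plate controls were DMSO wells with enzyme plus substrate for no effect and substrate without enzyme for full effect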
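Buffer or medium: Bis-Tris pH 6.0, DTT, detergent; Assay system: LMPTP-A enzyme; Quantity: 0.625 nM enzyme; Detection: endpoint fluorescence intensity; Times: 50 min dark incubation at room temperature; Controls: substrate-only low control, DMSO enzyme-plus-substrate high control; Doses: single 20 µM dose; Read-out: percent inhibition versus substrate-only and uninhibited controls; Reagent: 400 µM OMFP.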
CFTR F508del cor: correctors of CFTR F508del function in bronchial epithelial cells; actives 0.36% (n = 350,000); activity (quench increase), % at 7.58 µM; CFBE cells, YFP halide quenching; stimulated with forskolin plus potentiator P3; % fluorescence drop versus neutral controls;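 active means mean added fluorescence quench of at least 8% versus neutral control, with both replicates also reaching 8%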;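 further: cells transiently co-express mutant CFTR-F508del with the halide-sensitive YFP; corrector assay measuring rescue of mutant channel to the surface after 24 h compound exposure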
SUMO1-SIM PPI: modulators of human SUMO1-mediated protein-protein interactions | SUMO1 binding to a labelled peptide, TR-FRET, 1 h | inhibition, % at 20 µM | AID 602429 | actives 0.33% (n = 360,000); in the data active means inhibition above about 37%
Target sequence (P63165 whole entry, looked up): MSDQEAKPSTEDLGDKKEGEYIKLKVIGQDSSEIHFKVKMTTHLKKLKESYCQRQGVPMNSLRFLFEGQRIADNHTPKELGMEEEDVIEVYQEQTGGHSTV
Scp1 confirm: Scp-1 (human) inhibition, single-dose confirmed. shares compounds with Scp-1 inhibitor. recombinant SCP-1 catalytic domain, phosphate release, malachite green absorbance. inhibition, % at 20 µM. actives 61% (n = 2,500);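 further: plate controls were DMSO with enzyme for no effect and buffer wells lacking enzyme for full effect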
MG interference: interferes with malachite green readout, flagging false Scp-1 hits; Colorimetric interference counterscreen, malachite green absorbance 630 nm; shares compounds with Scp-1 inhibitor; 2,500 tested, under 10 active; apparent inhibition (interference), % at 20 µM; AID 540313;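 further: compounds added after enzyme reaction finished so only phosphate colour detection is probed; plate controls were DMSO wells with completed Scp-1 reaction for no effect and substrate wells lacking enzyme for full effect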
Scp-1 Tm shift: binds human Scp-1, shifting its melting temperature. shares compounds with Scp-1 inhibitor. Recombinant SCP1, Sypro Orange thermal shift Tm. thermal shift relative to vanadate control, % at 40 µM. actives 25% (n = 1,500);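 active means substances whose mean melting-temperature shift, as a percentage of the reference inhibitor's shift, reaches about 5.3%, limit read from the data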;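 further: 0% = Tm of DMSO wells and 100% = Tm with sodium orthovanadate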
Beacon interf DR: shows spectral interference in the DNMT1 beacon assay | molecular beacon fluorescence, spectral interference counter-screen | shares compounds with DNMT1 inh | 200 tested, under 10 active | IC50, µM; call rule not given here
DNMT1 confirm: confirmation of human DNMT1 inhibitors. inhibition, % at 10 µM. DNMT1 molecular beacon HinP1I cleavage, fluorescence. actives 8% (n = 2,300). shares compounds with DNMT1 inh. AID 602385;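 active means average inhibition of at least 30% in the single-concentration confirmation test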
DNMT1 interf: shows spectral interference in the DNMT1 beacon assay. shares compounds with DNMT1 inh. DNMT1 molecular beacon spectral interference counterscreen, fluorescence 485/520. activation (fluorescence interference), % at 10 µM. actives 1% (n = 2,300);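 active means activation of at least 30% at 10 µM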;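 further: DNMT1 catalytic domain with a HinP1I cleavage step and a FAM/dabcyl DNA beacon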
* marks the source's active call; other numbers are inactive results; . = not tested or not shown. Sampled rows, rich in hits. Any-hit rate of the full collection: about 1.6%.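 How the source made its calls, unless noted: active means inhibition of at least 30% at 20 µM; inactive means the rest.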

SMILES | Scp-1 inhibitor | DNMT1 inh | STEP block | LMPTP inh | CFTR F508del cor | SUMO1-SIM PPI | Scp1 confirm | MG interference | Scp-1 Tm shift | DNMT1 confirm | DNMT1 interf | others
O=CC(O)C1OC(=O)C(O)C1O (stereo unspecified) | 64* | 90* | 10 | 6 | -3 | 11 | 43* | -9 | -15 | 44* | 4 | Beacon interf DR=>99
COCC(=O)N1CC2(C1)[C@H](c1ccccc1)[C@@H](CO)N2C(=O)c1ccccc1 | . | . | . | . | -2 | . | . | . | . | . | .
CC(=O)NN1C(=O)/C(=C\c2ccccc2)SC1=S | -3 | 0 | -1 | 0 | . | -3 | . | . | . | . | .
Cc1cccc(NC(=O)CNC(=O)c2cccc(-n3cccc3)c2)c1C | 73* | 87* | 9 | 17 | 0 | 34 | 75* | -7 | -3 | 21 | 1
O=C(NC1CCCC1)c1ccc2nc[nH]c2c1 | -2 | -6 | -3 | -2 | . | -1 | . | . | . | . | .
O=C(CCN1C(=O)c2ccccc2C1=O)Nc1ccc(-c2nc3ccccc3o2)cc1 | 4 | 42 | 0 | 0 | . | 1 | . | . | . | . | .
CO[C@H]1CN(C)C(=O)c2cc(NC(=O)Nc3cccc(F)c3)ccc2OC[C@H](C)N(C(C)=O)C[C@@H]1C | . | . | . | . | 1 | . | . | . | . | . | .
Cc1ncc([N+](=O)[O-])n1CCOC(=O)c1cc(Cl)cc(Cl)c1N | 62* | 60* | 3 | 6 | . | -3 | 68* | -11 | 12* | 4 | 3
Cc1ccc(NC(=O)CN(C)C(=O)c2cccc(-n3cccc3)c2)cc1 | 91* | 100* | 9 | 18 | 2 | 48* | 72* | -5 | 2 | 34* | 2 | Beacon interf DR=>99
CO[C@@H]1CN(C)C(=O)c2cc(NC(=O)Nc3c(C)noc3C)ccc2OC[C@H](C)N(CC2CC2)C[C@H]1C | . | . | . | . | 2 | . | . | . | . | . | .
COc1ccc(NC(=O)N[C@H]2CC[C@H](CCNS(=O)(=O)c3cccc(Cl)c3)O[C@H]2CO)cc1 | . | . | . | . | 5 | . | . | . | . | . | .
CCN(c1ccc(NC(=O)COC(=O)/C=C/c2ccco2)cc1)C(C)C | 2 | -5 | 2 | -1 | 1 | -26 | . | . | . | . | .
Cc1ccc(S(=O)(=O)N2CCN(C(=O)c3cc4c(s3)CCCC4)CC2)cc1 | -7 | -3 | 2 | 3 | -2 | 1 | . | . | . | . | .
Cc1cc(C(=O)NCc2ccc(C(=O)O)o2)c(C)o1 | 56* | 78* | 4 | 0 | 1 | 4 | 52* | -10 | -13 | 8 | 2
Cc1ccc(C)c(S(=O)(=O)Nc2ccc3oc(C)c(C(=O)O)c3c2)c1 | 70* | 83* | 64* | 23 | -1 | 51* | 64* | -13 | 12* | 16 | -1
O=C(/C=C/c1ccc(Cl)c([N+](=O)[O-])c1)Nc1ccc(N2CCCC2)cc1 | 88* | 88* | 8 | 11 | -1 | -2 | 77* | -14 | 6.0* | 2 | -1
COCCCNC(=O)/C(C#N)=C/c1ccc(OCC(=O)O)c(OC)c1 | 57* | 89* | 34 | 15 | . | 27 | 60* | -9 | 7.5* | 17 | 0
CO[C@H]1CN(C)C(=O)c2cc(C#N)ccc2OC[C@H]2O[C@@H](CC[C@H]2OC)CCN(C)C(=O)[C@@H]1C | . | . | . | . | -1 | . | . | . | . | . | .
C[C@@H]1CN([C@H](C)CO)C(=O)c2ccccc2-c2ccccc2CO[C@@H]1CN(C)S(=O)(=O)c1ccc(C#N)cc1 | . | . | . | . | -3 | . | . | . | . | . | .
Oc1ccc(/C=N/Nc2ccnc3cc(Cl)ccc23)c(O)c1O | -12 | -7 | 14 | 46 | -3 | 10 | . | . | . | . | .
CCOc1ccc(C(=O)NCCC(=O)N2CCC3(CC2)NCCc2[nH]cnc23)cc1OCC | -9 | 0 | 1 | -2 | -1 | -3 | . | . | . | . | .
O=C(OCc1cc(=O)n2c(n1)sc1ccccc12)c1cccc(O)c1 | 79* | 98* | 0 | 8 | . | 12 | 58* | -19 | 5 | 23 | 5
CCN(CC)c1nc(N)c(C#N)c(CC#N)c1C#N | -5 | -2 | -1 | 0 | -5 | 5 | . | . | . | . | .
COc1ccc(S(=O)(=O)N2CCN(C(=O)c3cc4c(s3)CCC4)CC2)cc1 | 84* | 100* | 36 | 57* | 1 | 32 | 68* | -17 | 5 | 40* | 0 | Beacon interf DR=>99
O=C(Nc1cccc([N+](=O)[O-])c1)c1cccc(C(=O)Nc2cccc([N+](=O)[O-])c2)c1 | 74* | 86* | 22 | 8 | -2 | 70* | 85* | -11 | 4 | 27 | 2
SMILES | Scp-1 inhibitor | DNMT1 inh | STEP block | LMPTP inh | CFTR F508del cor | SUMO1-SIM PPI | Scp1 confirm | MG interference | Scp-1 Tm shift | DNMT1 confirm | DNMT1 interf | others
Cc1ccnc(NS(=O)(=O)c2ccc(NC(=O)Cc3cccs3)cc2)n1 | 60* | 90* | 1 | 14 | . | 15 | 73* | -5 | 6.8* | 22 | -3 | Beacon interf DR=>99
Cc1ccc(-n2nc(-c3ccco3)cc2C(=O)O)cc1 | 66* | 156* | 24 | 9 | 0 | 25 | 58* | -16 | 7.0* | 16 | -1
CCOC(=O)c1cc(-c2ccc(N3CCOCC3)cc2)nn1-c1ccccc1C(=O)O | 80* | 94* | 96* | 58* | 1 | 106* | 64* | -15 | -13 | 35* | -4 | Beacon interf DR=>99
NC(=O)c1nc[nH]c1C(=O)Nc1cccc(C(F)(F)F)c1 | -6 | 4 | -1 | -3 | 5 | 9 | . | . | . | . | .
O=C(CCN1C(=O)/C(=C/c2ccc(F)cc2)SC1=S)NC1C=CS(=O)(=O)C1 (stereo unspecified) | -7 | 6 | -1 | 5 | -1 | -26 | . | . | . | . | .
O=C(CSc1cccc[n+]1[O-])Nc1cc2c(cc1Cl)C(=O)c1ccccc1C2=O | 85* | 92* | 49* | 50* | -2 | 41* | 11 | -20 | . | 2 | -10
Cc1ccc(SCC(=O)NC(=O)NC2CCCC2)c(C)c1 | 1 | 0 | 8 | -1 | 1 | 4 | . | . | . | . | .
COCc1cc(C)n(CC(=O)N/N=C/c2ccc(-c3ccc(Cl)c(C(=O)O)c3)o2)c(=O)c1C#N | 66* | 58* | 3 | -1 | . | 15 | 63* | -13 | 5 | 5 | -2
